Results pooled from the literature.
Compare with care: the assays were run in different laboratories.
SMARCA2: SWI/SNF-related matrix-associated actin-dependent regulator of chromatin subfamily A member 2 (SMARCA2, Homo sapiens, UniProt P51531)
BRAF V600E: Serine/threonine-protein kinase B-raf (BRAF, Homo sapiens, UniProt P15056, V600E)
PADI2: Protein-arginine deiminase type-2 (PADI2, Homo sapiens, UniProt Q9Y2J8)

Compound | target | test | test system | conditions | quantity | result
CC(C)(C)C/C=C1\CCn2c1nc(=O)c1c(Cl)cccc12 | SMARCA2 | thermal stability, DSF |  | 100 µM | ΔTm | 1.61 °C
Cc1cnc(Nc2ccc(OCCN3CCCC3)cc2)nc1Nc1cccc(S(=O)(=O)NC(C)(C)C)c1 | Nucleosome-remodeling factor subunit BPTF (BPTF, Homo sapiens, UniProt Q12830) | thermal stability, DSF |  | 10 µM | ΔTm | 0.8 °C
COc1cc(CNCCc2c[nH]c3ccccc23)cc(Cl)c1OCC(N)=O | D(2) dopamine receptor (DRD2, Homo sapiens, UniProt P14416) | enzyme activity, inhibitor |  | 10 µM | inhibition | 30.3%
Cc1ccc(C(CS(=O)(=O)c2ccccc2)=NNc2nc(C)c(N=Nc3cccc(C)c3)s2)cc1 | BRAF V600E | enzyme activity, inhibitor, ATP luminescence |  | 10 µM | inhibition | 92%
CCCOc1ccc(OC)c(F)c1C(=O)c1ccc(C(=O)N[C@@H]2CNC[C@H]2NC(=O)c2ccc3[nH]ncc3c2)cc1 | Muscle, skeletal receptor tyrosine-protein kinase (MUSK, Homo sapiens, UniProt O15146) | enzyme activity, inhibitor |  | 0.1 µM | remaining activity | 65%
CCC(/C=C1\CCn2c1nc(=O)c1ccc(OC)cc12)CC | SMARCA2 | thermal stability, DSF |  | 100 µM | ΔTm | 0 °C
N=C(CF)NCCC[C@H](NC(=O)c1ccccc1C(=O)O)c1nn[nH]n1 | PADI2 | enzyme activity, inhibitor |  |  | kinact/KI | 42.5 M⁻¹ s⁻¹
CC1(c2ccccc2)COCC(N)=N1 (stereo not shown) | Beta-secretase 1 (BACE1, Homo sapiens, UniProt P56817) | thermal stability, DSF |  | 2.1 mM, pH 5.4 | ΔTm | 2.78 °C
Nc1ncnc2occ(-c3ccc(NC(=O)Nc4cc(C(F)(F)F)ccc4F)cc3)c12 | Epidermal growth factor receptor (EGFR, Homo sapiens, UniProt P00533, L858R/T790M) | cell-free assay |  | 20 µM | remaining signal | 13%
CC(=O)N[C@H]1CSSC[C@@H](C(=O)N[C@H](Cc2c[nH]c3ccccc23)C(N)=O)NC(=O)[C@H](Cc2ccccc2)NC(=O)[C@H](CCCNC(=N)N)NC1=O | Melanocyte-stimulating hormone receptor (MC1R, Homo sapiens, UniProt Q01726) | cAMP, agonist | HEK293 | 3 min | Emax | 0%
Cc1ccc(C(=O)Nc2ccc(CN3CCN(C)CC3)c(C(F)(F)F)c2)cc1C#Cc1cnc2cccnn12 | Serine/threonine-protein kinase Nek5 (NEK5, Homo sapiens, UniProt Q6P3R8) | enzyme activity, inhibitor |  | 23.5 nM | remaining activity | 97%
CCC(/C=C1\CCn2c1nc(=O)c1cc(O)ccc12)CC | SMARCA2 | thermal stability, DSF |  | 100 µM | ΔTm | -0.28 °C
Cc1cnc(NC2CCOCC2)nc1-n1cnc(C(=O)NC(CN)c2cc(F)cc(Cl)c2)c1 (stereo not shown) | Tyrosine-protein kinase Blk (Blk, Mus musculus, UniProt P16277) | enzyme activity, inhibitor, radiometric |  | 1 µM | remaining activity | 106%
CCC(/C=C1\CCCn2c1nc(=O)c1c(Cl)cccc12)CC | SMARCA2 | thermal stability, DSF |  | 100 µM | ΔTm | 0.48 °C
Cc1ccc(C(CS(=O)(=O)c2ccccc2)=NNc2nc(-c3ccc(OCCCCOc4ccc(-c5csc(NN=C(CS(=O)(=O)c6ccccc6)c6ccc(C)cc6)n5)cc4)cc3)cs2)cc1 | BRAF V600E | enzyme activity, inhibitor, ATP luminescence |  | 10 µM | inhibition | 91%
CC(C)(C)n1nnc([C@H](CCCNC(=N)CCl)NC(=O)c2ccccc2C(=O)O)n1 | PADI2 | enzyme activity, inhibitor |  |  | kinact/KI | 1000 M⁻¹ s⁻¹
Cc1ccc(NC(=O)c2ccc(C)c(C(F)(F)F)c2)cc1C#Cc1nn(C2CCC(O)CC2)c2ncnc(N)c12 (stereo not shown) | Dual specificity mitogen-activated protein kinase kinase 4 (Map2k4, Mus musculus, UniProt P47809) | cell-free assay |  | 10 µM | remaining signal | 49%
Cc1ccc(C(CS(=O)(=O)c2ccccc2)=NN=C2N=C(c3ccc(C)cc3)CS2)cc1 | BRAF V600E | enzyme activity, inhibitor, ATP luminescence |  | 0.1 µM | inhibition | 43%
C[S+]([O-])c1ccc(-c2nc(-c3ccncc3)c(-c3ccc(F)cc3)[nH]2)cc1 (stereo not shown) | SMARCA2 | thermal stability, DSF |  | 10 µM | ΔTm | 0.31 °C
